Reference: ChEMBL document CHEMBL4680238, “Novel octapeptide-DTX prodrugs targeting MMP-7 as effective agents for the treatment of colorectal cancer with lower systemic toxicity” (Eur J Med Chem, 2020)
Residues, ends and D or L forms follow the SMILES beside them. *: point of attachment. X1 = CC(=O)O[C@@]12CO[C@@H]1C[C@H](O)[C@@]1(C)C(=O)[C@H](O)C3=C(C)[C@@H](OC(=O)[C@H](OC(=O)OCc4ccc(N*)cc4)[C@@H](NC(=O)OC(C)(C)C)c4ccccc4)C[C@@](O)([C@@H](OC(=O)c4ccccc4)[C@H]21)C3(C)C

Experiments:
[1] = MRT (0 to infinity) in Sprague-Dawley rat at 5 mg/kg, iv measured up to 72 hrs by LC-MS/MS analysis; format: ADME, organism-based; conditions: in vivo
In short: (§1)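 Male SD rats (180-200 g), fasted 12 h with free water, n = 3 per group. Single tail-vein dose of 5 mg/kg in 0.5% DMSO/5% castor oil/5% ethanol/89.5% saline. Retro-orbital blood drawn 0.083-72 h with heparin. Plasma protein-precipitated with methanol containing paclitaxel internal standard, then analysed by LC-MS/MS. Parameters from non-compartmental analysis, mean ± SD. For the DTX group, parameters were calculated after converting dose to the molar equivalent of the prodrug.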

HCT-116 [2] = experiment: Antitumour activity against human HCT-116 cells xenografted in BALB/c nude mouse assessed as tumour growth inhibition at 5.85 mg/kg, ip administered once for every 7 days for 14 days relative to control; format: functional; conditions: HCT-116, ip, 336 h, time 14 day, read-out: TGI
In short: (§2)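 Male BALB/c nude mice received s.c. HCT116 cells (2 × 10^6 in 0.2 mL PBS). Once tumours reached 100-200 mm3, mice were randomized into groups of six. Dosing was ip, 0.1 mL/10 g, once every 7 days, in DMSO 0.5%/castor oil 5%/ethanol 5%/saline 89.5%; vehicle controls got solvent. Caliper volume V = L×W²×0.52 read every 2-3 days. Tumours excised and weighed on day 14.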

[3] = Half life in Sprague-Dawley rat plasma t 50 ug/ml up to 72 hrs by RP-HPLC analysis; format: ADME, cell-free; conditions: dose 50 µg/ml
[4] = Drug uptake in BALB/c nude mouse xenografted with human HCT-116 cells assessed as drug level in lung at 5 mg/kg, iv measured up to 24 hrs by LC-MS/MS analysis; format: ADME, organism-based; conditions: in vivo
In short: (§3)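 Male BALB/c nude mice bearing s.c. HCT116 tumours (200-300 mm3), 20 per group. Single tail-vein dose of 5 mg/kg. Five mice per group killed at 0.5, 4, 8 and 24 h and heart-perfused with PBS. Tissues homogenized in saline (4 µL/mg) and precipitated with methanol containing paclitaxel internal standard. Prodrug, released DTX and free DTX measured by LC-MS/MS.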

[5] = Drug uptake in BALB/c nude mouse xenografted with human HCT-116 cells assessed as drug level in liver at 5 mg/kg, iv measured up to 24 hrs by LC-MS/MS analysis; format: ADME, organism-based; conditions: in vivo; in short: as §3
[6] = Apparent volume of distribution in Sprague-Dawley rat at 5 mg/kg, iv measured up to 72 hrs by LC-MS/MS analysis; format: ADME, organism-based; conditions: in vivo, read-out: Vz; in short: as §1
[7] = Apparent clearance in Sprague-Dawley rat at 5 mg/kg, iv measured up to 72 hrs by LC-MS/MS analysis; format: ADME, organism-based; conditions: Sprague-Dawley, in vivo, read-out: CL(app) (converted); in short: as §1
[8] = Drug uptake in BALB/c nude mouse xenografted with human HCT-116 cells assessed as drug level in tumour at 5 mg/kg, iv measured up to 24 hrs by LC-MS/MS analysis; format: ADME, organism-based, Neoplasm; conditions: in vivo; in short: as §3
CCD-18Co = experiment: Cytotoxicity against human CCD-18Co cells assessed as reduction in cell viability after 72 hrs by MTT assay; format: cell-based
In short: (§4)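 Cells seeded at 5000/well and precultured 1 day. HCT116 grown in McCoy's 5A + 10% FBS; SW620 and HEK293 in DMEM + 10% FBS; CCD18Co in DMEM + 15% FBS. Compounds from 0.1 M DMSO stocks were tested at 10^-10 to 10^-4 mol/L in sixplicate: HCT116 and HEK293 for 48 h, SW620 and CCD18Co for 72 h, at 37 °C, 5% CO2. MTT (5 mg/mL) added for 4 h, then A570 read; IC50 estimated.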

[9] = Apparent volume of distribution in Sprague-Dawley rat assessed as docetaxel level at 5 mg/kg, iv measured up to 72 hrs by LC-MS/MS analysis; format: ADME, organism-based; conditions: in vivo; in short: as §1
[10] = Toxicity in BALB/c nude mouse xenografted with human HCT-116 cells assessed as necrosis in liver at 11.73 mg/kg, ip administered once for every 7 days for 14 days by H and E staining based assay; format: organism-based; conditions: in vivo, 336 h, time 14 day
In short: (§5)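 At the end of the 14-day ip xenograft study (HCT116, BALB/c nude), heart and liver were collected from vehicle and molar-equivalent dose groups. Tissues fixed in 10% formalin in PBS and stained with H&E. Liver examined at 400×, heart at 100×.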

SW-620 [11] = experiment: Potency index, ratio of 4FDT IC50 to test compound IC50 for Cytotoxicity against human SW-620 cells; format: functional
[12] = MRT (0 to infinity) in Sprague-Dawley rat assessed as docetaxel level at 5 mg/kg, iv measured up to 72 hrs by LC-MS/MS analysis; format: ADME, organism-based; conditions: in vivo; in short: as §1
[13] = Apparent clearance in Sprague-Dawley rat assessed as docetaxel level at 5 mg/kg, iv measured up to 72 hrs by LC-MS/MS analysis; format: ADME, organism-based; conditions: in vivo; in short: as §1
[14] = Toxicity in BALB/c nude mouse xenografted with human HCT-116 cells assessed as concentrated nucleus in liver at 11.73 mg/kg, ip administered once for every 7 days for 14 days by H and E staining based assay; format: organism-based; conditions: in vivo, 336 h, time 14 day; in short: as §5
[15] = Drug uptake in BALB/c nude mouse xenografted with human HCT-116 cells assessed as drug level in spleen at 5 mg/kg, iv measured up to 24 hrs by LC-MS/MS analysis; format: ADME, organism-based; conditions: in vivo; in short: as §3
[16] = Toxicity in BALB/c nude mouse xenografted with human HCT-116 cells assessed as reduction in body weight at 23.4 mg/kg, ip administered once for every 7 days for 14 days relative to control; format: organism-based; parameters: scale not given: the % may be the effect or the level left; conditions: in vivo, 336 h, time 14 day
In short: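 HCT116 s.c. xenografts in male BALB/c nude mice, n = 6 per group. Dosing was ip once every 7 days for 2 weeks in DMSO/castor oil/ethanol/saline; vehicle controls got solvent. Body weight recorded every other day or every three days. Weight loss taken at day 14. Mean ± SD.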

[17] = Toxicity in BALB/c nude mouse xenografted with human HCT-116 cells assessed as inflammatory cell invasion in heart at 11.73 mg/kg, ip administered once for every 7 days for 14 days by H and E staining based assay; format: organism-based; conditions: in vivo, 336 h, time 14 day; in short: as §5
SW-620 [18] = experiment: Cytotoxicity against human SW-620 cells assessed as reduction in cell viability after 72 hrs by MTT assay; format: functional, cell-based; conditions: SW-620, 72 h; in short: as §4
[19] = AUC (0 to t) in Sprague-Dawley rat assessed as docetaxel level at 5 mg/kg, iv measured up to 72 hrs by LC-MS/MS analysis; format: ADME, organism-based; parameters: route intravenous, dose 5 mg/kg, time <=72; conditions: in vivo; in short: as §1
HCT-116 [20] = experiment: Antitumour activity against human HCT-116 cells xenografted in ip dosed BALB/c nude mouse assessed as tumour growth inhibition administered once for every 7 days for 14 days; format: functional, organism-based; conditions: time 14.0 day; in short: as §2
[21] = AUC (0 to infinity) in Sprague-Dawley rat assessed as docetaxel level at 5 mg/kg, iv measured up to 72 hrs by LC-MS/MS analysis; format: ADME, organism-based; parameters: route intravenous, dose 5 mg/kg, time <=72; conditions: in vivo; in short: as §1

`CC[C@H](C)[C@H](NC(=O)CNC(=O)[C@H](CCC(N)=O)NC(=O)[C@@H]1CCCN1C(=O)CNC(C)=O)C(=O)N[C@@H](C)C(=O)N[C@@H](CCSC)C(=O)N[C@@H](CCC(N)=O)C(=O)N[C@@H](CC(C)C)C(=O)Nc1ccc(COC(=O)O[C@@H](C(=O)O[C@H]2C[C@@]3(O)[C@@H](OC(=O)c4ccccc4)[C@@H]4[C@]5(OC(C)=O)CO[C@@H]5C[C@H](O)[C@@]4(C)C(=O)[C@H](O)C(=C2C)C3(C)C)[C@@H](NC(=O)OC(C)(C)C)c2ccccc2)cc1` (Ac-GPQGIAMQL-X1) showed an MRT inf [1] of 11.6 h, an inhibition in vivo at 5.85 mg/kg (HCT-116 [2]) of 28.8% and a half-life at 50 ug/ml [3] of 24.2 h. The Drug uptake [4] was “Active”, the Drug uptake [5] was “Active” and the Vd [6] was 10.4 L/kg. For the same compound, the clearance [7] was 9.33 mL/min/kg, the Drug uptake [8] was “Active” and the IC50 (CCD-18Co) was greater than 200000 nM. For the same compound, the Vz [9] was 206.32 L/kg, the Activity [10] was “Non-Toxic” and the “Ratio IC50” value (SW-620 [11]) was 9. For the same compound, the MRT [12] was 9.04 h, the “CL(app)” value [13] was 316.3 mL/min/kg and the Activity [14] was “Non-Toxic”. For the same compound, the Drug uptake [15] was “Active”, the Activity [16] was 12.2% and the Activity [17] was “Non-Toxic”. The IC50 (SW-620 [18]) was 30 nM, the AUCt [19] was 247 ng·h/mL and the TGI (HCT-116 [20]) was “Dose-dependent effect”. The AUC [21] was 299 ng·h/mL.
